Compound activity as filed in PubChem.
HKDC1 act: HKDC1 hexokinase activators, primary screen, biochemical, fluorescence, uHTS. Q2TB90. recombinant HKDC1, G6PDH/diaphorase resazurin fluorescence; stronger effect = lower value. activity change, negative = activation, % at 20 µM. 0.056% of 340,000 active. AID 493187, 2011;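 active = activation of 40% or more at 20 µM, a change of -40% or lower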
Target sequence (Q2TB90 whole entry, looked up): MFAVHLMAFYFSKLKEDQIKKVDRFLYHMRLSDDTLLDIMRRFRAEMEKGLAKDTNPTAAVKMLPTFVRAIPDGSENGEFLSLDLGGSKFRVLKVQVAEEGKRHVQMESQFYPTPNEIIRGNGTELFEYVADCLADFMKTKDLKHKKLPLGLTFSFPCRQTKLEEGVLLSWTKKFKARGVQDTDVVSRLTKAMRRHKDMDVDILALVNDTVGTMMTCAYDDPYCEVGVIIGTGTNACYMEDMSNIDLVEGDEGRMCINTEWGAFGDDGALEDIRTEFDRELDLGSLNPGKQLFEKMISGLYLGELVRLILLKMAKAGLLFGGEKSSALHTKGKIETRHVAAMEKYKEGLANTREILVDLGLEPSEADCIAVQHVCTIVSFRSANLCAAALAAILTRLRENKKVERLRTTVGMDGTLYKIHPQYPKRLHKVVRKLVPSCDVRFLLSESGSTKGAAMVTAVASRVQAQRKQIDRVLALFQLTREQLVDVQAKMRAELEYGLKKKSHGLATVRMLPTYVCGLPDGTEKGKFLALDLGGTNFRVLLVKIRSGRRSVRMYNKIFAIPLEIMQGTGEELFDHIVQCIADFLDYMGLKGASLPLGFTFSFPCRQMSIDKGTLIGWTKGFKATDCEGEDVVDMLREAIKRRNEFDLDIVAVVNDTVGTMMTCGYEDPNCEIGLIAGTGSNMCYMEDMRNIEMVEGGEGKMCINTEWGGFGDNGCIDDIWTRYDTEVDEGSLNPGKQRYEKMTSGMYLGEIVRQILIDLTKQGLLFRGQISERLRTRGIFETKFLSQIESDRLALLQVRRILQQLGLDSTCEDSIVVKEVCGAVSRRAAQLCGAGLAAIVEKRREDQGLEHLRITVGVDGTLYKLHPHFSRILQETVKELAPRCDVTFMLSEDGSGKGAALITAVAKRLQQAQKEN
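Material: in-house human HKDC1 enzyme, G6PDH and diaphorase coupling enzymes | Quantity: HKDC1 at 5 µg/mL final | Medium: Tris buffer at pH 8.0 containing MgCl2 | Compound dosing: 20 µM single dose | Schedule: 90 min reaction at room temperature, dark | Measured by: Resorufin fluorescence, 525/613 nm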
Each line names hits and unclear results; the compound was inactive in the other large screens. These entries were drawn from the full list.

COc1cc(O)cc2c1cc([N+](=O)[O-])c1c(C(=O)O)cc3c(c12)OCO3	none
O=C1NC(=S)NC(=O)C1=Cc1ccc2c(c1)CCN2CCCCl	none
Brc1ccc(C2N3CCCN23)cc1 (stereo not drawn)	HKDC1 act -79
Cc1cc(O)c2c(c1)C(=O)C13C(=C2O)C(=O)[C@H]2[C@@H](O)[C@@H]1[C@H]1[C@H](O)[C@@H]3C(=O)C3=C(O)c4c(O)cc(C)cc4C(=O)C312 (stereo partly drawn)	none
Nc1c(Br)cc2c3c(cccc13)-c1ccccc1-2	none
CCOC(=O)c1c(-n2c(C)cc(C=C3C(=O)NC(=S)NC3=O)c2C)sc2c1CCCC2	none
CCN(CC)CCCNC(=O)c1c(O)c2ccccc2n(Cc2ccccc2)c1=O	none
CC(=NNC(=S)N1CC2CCC(CC2)C1)c1nccs1	HKDC1 act -43
O=c1nc(/C=C/c2ccc(Cl)cc2Cl)cc(C(F)(F)F)[nH]1	none
CC[C@H](C)/C=C(C)/C=C/C1=CC2=C(Cl)C(=O)[C@](C)(OC(C)=O)C(=O)C2=CO1	none
